Publication PMC3944078 (ACS chemical biology, 2013)
Where two headings read alike, the source gives them in different places. Values belong to the compound of their own block, whether it stands above or below them.

How the values were obtained:
MBP [1] = target: T1, MBP (Escherichia coli, UniProt P0AEX9); assay: DSF thermal stability of MBP with ligands; type: binding, E. coli; details: 1 µM MBP, 1mM ligand
E. coli MBP = details: MBP ligand; cited from earlier work
MBP [2] = target: T1, MBP; assay: CARS with MBP, SO fluorescence, 96-well; type: binding, E. coli; details: for Change in SO fluorescence in the presence of MBP: negative controls, 0–1 mM
[3] = system: HEK-cell line stably expressing I477N-mutant myocilin; assay: Cellular toxicity profile; type: cell-based; details: up to 200 µM
[4] = system: HEK-cell line stably expressing I477N-mutant myocilin; assay: Mutant myocilin cellular secretion assay; type: cell-based; details: 20, 100, 200 µM compound, 24 h, immunoblotting of media
Solubility in cell media = type: physicochemical; details: addition to cell media
myoc-OLF [5] = target: T2, myoc-OLF (Homo sapiens, UniProt Q99972); assay: myoc-OLF amyloid fibrillization assay; type: biochemical; details: for myoc-OLF fibrillization (ThT fluorescence): ~3 d, 96-well format; for Fibrils/deposits by AFM: after fibrillization assay
T2 sequence (Q99972 244-503 limits assumed): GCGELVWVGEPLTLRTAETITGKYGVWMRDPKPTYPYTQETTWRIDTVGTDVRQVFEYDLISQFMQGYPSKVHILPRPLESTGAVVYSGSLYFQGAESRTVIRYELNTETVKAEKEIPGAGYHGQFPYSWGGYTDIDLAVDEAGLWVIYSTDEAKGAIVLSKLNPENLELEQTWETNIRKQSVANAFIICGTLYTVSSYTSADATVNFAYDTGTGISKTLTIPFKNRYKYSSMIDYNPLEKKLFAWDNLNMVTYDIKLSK

myoc-OLF [6] = target: T2, myoc-OLF; assay: Differential scanning fluorimetry; type: binding; details: DSF; hits at concentrations used for screening
myoc-OLF [7] = target: T2, myoc-OLF; assay: SPR binding to immobilized myoc-OLF; details: for Binding mode by SPR: sensorgram inspection
[8] = Solubility behavior under SPR conditions; type: physicochemical
myoc-OLF [9] = target: T2, myoc-OLF; assay: CARS with myoc-OLF, TMAO dose-dependent SO fluorescence, 96-well; type: binding; details: 1 µM myoc-OLF, 0.6 M GdnHCl
Procedure, shortened: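 myoc-OLF was expressed as a Factor Xa-cleavable MBP fusion and purified. TMAO was titrated at 0−1 M, and protein was added last, just before fluorescence readings. The signal window was the SO fluorescence difference with versus without 1 M TMAO.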

[10] = standard SPR conditions, 5% DMSO
[11] = standard SPR conditions, compounds dissolved in 5% DMSO

Structure (SMILES): OC[C@H]1O[C@H](O[C@H]2[C@H](O)[C@@H](O)C(O)O[C@@H]2CO)[C@H](O)[C@@H](O)[C@@H]1O (mixture of isomers) [Maltose, maltose]
Change in melting temperature (ITm) (MBP [1]): 10 K
Kd (E. coli MBP): 1 µM
Decrease in SO fluorescence intensity (MBP [2]; at low micromolar concentrations, 2 µM MBP, 0.6 M GdnHCl): 50%

Solubility in cell media (Solubility in cell media): adequate solubility
Structure (SMILES): O=c1cc(-c2ccccc2)oc2c(O)c(O)ccc12 [A1, 7,8-dihydroxyflavone]
Cellular toxicity profile [3]: adequate
Secretion of I477N-mutant myocilin [4]: increased I477N-mutant myocilin secretion in a dose-dependent manner
myoc-OLF fibrillization (ThT fluorescence) (myoc-OLF [5]): dose-dependent decrease in myoc-OLF fibrilization

ΔTm (myoc-OLF [6]): −0.3 ± 0.2 °C
Fibrils/deposits by AFM (myoc-OLF [5]): no fibrils apparent
Structure (SMILES): O=c1cc(-c2ccc(O)cc2)oc2cc(O)cc(O)c12 [Apigenin, 4’,5,7-trihydroxyflavone]
Solubility in cell media (Solubility in cell media): precipitated upon addition to the cell media
myoc-OLF fibrillization (ThT fluorescence) (myoc-OLF [5]): decreased myoc-OLF fibrillization in a dose-dependent manner

Structure (SMILES): O=C(O)C1=CC(=C(c2ccc(O)c(C(=O)O)c2)c2ccc(O)c(C(=O)O)c2)C=CC1=O [Aurintricarboxilic acid, Aurintricarboxylic acid]
Kd (myoc-OLF [7]): 17.1 ± 9.6 µM
ΔTm (myoc-OLF [6]): 0.3 ± 0.2 °C
Fibrils/deposits by AFM (myoc-OLF [5]): high levels of deposits similar to vehicle control
myoc-OLF fibrillization (ThT fluorescence) (myoc-OLF [5]): increase in ThT fluorescence

Structure (SMILES): O=C1Nc2ccccc2C1=Cc1cc(Br)c(O)c(Br)c1 [G5]
Cellular toxicity profile [3]: adequate
Secretion of I477N-mutant myocilin [4]: increased I477N-mutant myocilin secretion in a dose-dependent manner
Solubility in cell media (Solubility in cell media): adequate solubility
myoc-OLF fibrillization (ThT fluorescence) (myoc-OLF [5]): potent fibril inhibition

Solubility behavior [8, 10]: poor solubility behavior
Kd (myoc-OLF [7]; read-out: Kd from SPR, standard SPR conditions, compounds dissolved in 5% DMSO): 33.5 ± 20.9 µM
ΔTm (myoc-OLF [6]): 0.2 ± 0.0 °C
Fibrils/deposits by AFM (myoc-OLF [5]): no fibrils apparent
Structure (SMILES): O=C1Nc2ccc(I)cc2C1=Cc1cc(Br)c(O)c(Br)c1 [GW5074, 3-(3,5-dibromo-4-hydroxybenzylidine-5-iodo-1,3-dihydro-indol-2-one)]
Solubility in cell media (Solubility in cell media): precipitated upon addition to the cell media
myoc-OLF fibrillization (ThT fluorescence) (myoc-OLF [5]): decreased myoc-OLF fibrillization in a dose-dependent manner

Binding mode by SPR (myoc-OLF [7]): bind non-specifically
Kd from SPR (myoc-OLF [7]; [11]): linear dose-response
Structure (SMILES): O=C(/C=C/c1ccc(O)cc1)c1ccc(O)cc1O [Isoliquiritigenin]

Solubility behavior [8, 10]: poor solubility behavior
Binding mode by SPR (myoc-OLF [7]): non-stoichiometric binders
Kd from SPR (myoc-OLF [7]; with surfactant P-20 in buffer solution): weak sigmoidal response ^c, ^d
ΔTm (myoc-OLF [6]): −0.4 ± 0.4 °C
Structure (SMILES): O=c1c(O)c(-c2ccc(O)cc2O)oc2cc(O)cc(O)c12 [Morin]

Structure (SMILES): O=c1c(O)c(-c2cc(O)c(O)c(O)c2)oc2cc(O)cc(O)c12 [Myricetin]
Binding mode by SPR (myoc-OLF [7]): bind non-specifically
Kd from SPR (myoc-OLF [7]; [11]): linear dose-response
ΔTm (myoc-OLF [6]): 1.7 ± 0.0 °C

Solubility behavior [8, 10]: poor solubility behavior
Kd from SPR (myoc-OLF [7]; [11]): no detectable binding ^d
ΔTm (myoc-OLF [6]): 0.0 ± 0.2 °C
Structure (SMILES): O=C(Nc1ccc([N+](=O)[O-])cc1Cl)c1cc(Cl)ccc1O [Niclosamide]
Binding mode by SPR (myoc-OLF [7]): failed to elicit an interpretable response

Structure (SMILES): O=S(=O)(F)Cc1ccccc1 [PMSF]
Change in SO fluorescence in the presence of MBP (MBP [2]): Neither

Structure (SMILES): O=C(CCc1ccc(O)cc1)c1c(O)cc(O)cc1O [Phloretin]
Binding mode by SPR (myoc-OLF [7]): bind non-specifically
Kd from SPR (myoc-OLF [7]; [11]): linear dose-response
ΔTm (myoc-OLF [6]): 1.2 ± 0.0 °C

Binding mode by SPR (myoc-OLF [7]): non-stoichiometric binders
Kd from SPR (myoc-OLF [7]; [11]): sigmoidal dose-response
ΔTm (myoc-OLF [6]): −0.4 ± 0.1 °C
Structure (SMILES): Oc1cc(O)cc(/C=C/c2ccc(O)c(O)c2)c1 [Piceatannol]

Structure (SMILES): CC(=O)c1c(O)c(C)c(O)c(Cc2c(O)c3c(c(C(=O)/C=C/c4ccccc4)c2O)OC(C)(C)C=C3)c1O [Rottlerin]
Kd (myoc-OLF [7]): 30.1 ± 0.6 µM
Binding mode by SPR (myoc-OLF [7]): promiscuous binder

Structure (SMILES): C[N+](C)(C)[O-] [TMAO, trimethylamine-N-oxide]
Concentration by which the decrease in SO fluorescence levels off (myoc-OLF [9]): ≤ 1 M

Solubility behavior [8]: poor solubility behavior
Kd (myoc-OLF [7]; read-out: Kd from SPR, with surfactant P-20 in buffer solution): 38.6 ± 12.7 µM
Binding stoichiometry from SPR (myoc-OLF [7]; surfactant P-20 present in SPR buffer): stoichiometric binding
ΔTm (myoc-OLF [6]): −0.8 ± 0.0 °C
Structure (SMILES): CC(C)(C)c1cc(/C=C(\C#N)C(N)=S)cc(C(C)(C)C)c1O [Tyrphostin AG 879]

Structure (SMILES): NC(=O)CI [iodoacetamide]
Change in SO fluorescence in the presence of MBP (MBP [2]): Neither

Structure (SMILES): OC[C@@H](O)[C@@H](O[C@H]1O[C@H](CO)[C@@H](O)[C@H](O)[C@H]1O)[C@H](O)[C@@H](O)CO [maltitol]
Change in melting temperature (ITm) (MBP [1]): 0.9 K
Kd (E. coli MBP): 50 µM
Concentration by which a decrease in SO fluorescence was seen (MBP [2]; 2 µM MBP, 0.6 M GdnHCl): ~ 10 µM

Structure (SMILES): OC[C@H]1O[C@H](O[C@H]2[C@H](O)[C@@H](O)[C@@H](O[C@H]3[C@H](O)[C@@H](O)[C@@H](O[C@H]4[C@H](O)[C@@H](O)C(O)O[C@@H]4CO)O[C@@H]3CO)O[C@@H]2CO)[C@H](O)[C@@H](O)[C@@H]1O (stereo partly drawn) [maltotetraose]
Change in melting temperature (ITm) (MBP [1]): 10 K
